Results reported in ChEMBL document CHEMBL1131631, “Piperazinyl oxazolidinone antibacterial agents containing a pyridine, diazene, or triazene heteroaromatic ring” (1998).
Converted amounts (≈) assume the structure as drawn.

How the values were obtained:
[1] = test system: Streptococcus pneumoniae; assay: Minimum inhibitory concentration Streptococcus pneumoniae UC9912; assay type: functional
Summary of the method: (§1)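 MIC in µg/mL. S. aureus UC 9213 is methicillin-susceptible, and S. aureus UC 6685 and S. epidermidis UC 12084 are methicillin-resistant. E. faecalis UC 9217 and S. pneumoniae UC 9912 were also tested.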

[2] = test system: Staphylococcus aureus; assay: Minimum inhibitory concentration against Staphylococcus aureus UC6685; assay type: functional; summary of the method: as §1
[3] = test system: Enterococcus faecalis; assay: Minimum inhibitory concentration against Enterococcus faecalis UC9217; assay type: functional; summary of the method: as §1
[4] = test system: Staphylococcus epidermidis; assay: Minimum inhibitory concentration against Staphylococcus epidermis UC12084; assay type: functional; summary of the method: as §1
[5] = test system: Staphylococcus aureus; assay: Minimum inhibitory concentration against Staphylococcus aureus UC9213; assay type: functional; summary of the method: as §1
[6] = test system: Staphylococcus aureus; assay: compound was tested against Staphylococcus aureus UC9213 the eperezolid administered positive control expressed as ED50 values.; assay type: functional
Summary of the method: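 Eperezolid was given orally in the same lethal systemic mouse S. aureus trial as the test agents. The ED50 is the mg/kg/dose that reduces mortality by 50%.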

[7] = test system: Staphylococcus aureus; assay: compound was tested against Staphylococcus aureus UC9213 after po administration.; assay type: functional
Summary of the method: (§2)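 Lethal systemic S. aureus infection in mice, with oral dosing. The ED50 is the dose in mg/kg body weight per dose that reduces mortality by 50%. The 95% confidence limits are −50% and +100% of the nominal value.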

[8] = test system: Mus musculus; assay: compound was tested against Staphylococcus aureus UC9213 the eperezolid administered (PO) in mouse positive control expressed as ED50 values.
[9] = test system: Mus musculus; assay: Compound was tested against Staphylococcus aureus UC9213 after po administration in mouse; assay type: functional; summary of the method: as §2
[10] = test system: Caco-2; assay: permeability assessment across a monolayer of caco-2 cells in absence of GSH in aqueous base.; assay type: functional, Homo sapiens
[11] = test system: Caco-2; assay: permeability assessment across a monolayer of caco-2 cells in presence of GSH in aqueous base.; assay type: functional, Homo sapiens
[12] = test system: Streptococcus pneumoniae; assay: MIC activity against Streptococcus pneumoniae UC9912; assay type: functional; summary of the method: as §1
[13] = test system: Caco-2; assay: permeability assessment across […]; assay type: functional, Homo sapiens
[14] = test system: Mus musculus; assay: compound was tested against Staphylococcus aureus UC9213 the vancomycin administered (sc) in mouse positive control expressed as ED50 values.; assay type: functional

Row | SMILES | MIC [1] | MIC [2] | MIC [3] | MIC [4] | MIC [5] | MIC [12] | ED50 [6] | ED50 [7] | ED50 [8] | ED50 [9] | [A] [10] | [A] [11] | [EA] [13] | ED50 [14]
1 | CC(=O)NC[C@H]1CN(c2ccc(N3CCN(c4ccc5nc(C)c(C(C)=O)n5n4)CC3)c(F)c2)C(=O)O1 | 0.5 µg/mL (≈ 0.981 µM) | 4 µg/mL (≈ 7.85 µM) | 4 µg/mL (≈ 7.85 µM) | 1 µg/mL (≈ 1.96 µM) | 4 µg/mL (≈ 7.85 µM) |  |  |  |  |  |  |  |  | 
2 | CC(=O)NC[C@H]1CN(c2ccc(N3CCN(c4cccc(C)n4)CC3)c(F)c2)C(=O)O1 | 0.5 µg/mL (≈ 1.17 µM) | 2 µg/mL (≈ 4.68 µM) | 2 µg/mL (≈ 4.68 µM) | 2 µg/mL (≈ 4.68 µM) | 4 µg/mL (≈ 9.36 µM) |  |  |  |  |  |  |  |  | 
3 | CC(=O)NC[C@H]1CN(c2ccc(N3CCN(c4cc(C)c(Cl)nn4)CC3)c(F)c2)C(=O)O1 | 1 µg/mL (≈ 2.16 µM) | 4 µg/mL (≈ 8.64 µM) | 4 µg/mL (≈ 8.64 µM) | 2 µg/mL (≈ 4.32 µM) | 8 µg/mL (≈ 17.3 µM) |  | 8.7 mg/kg | > 20 mg/kg |  |  |  |  |  | 
4 | CC(=O)NC[C@H]1CN(c2ccc(N3CCN(c4c(F)c(F)nc(F)c4F)CC3)c(F)c2)C(=O)O1 | 2 µg/mL (≈ 4.12 µM) | > 16 µg/mL | > 16 µg/mL | > 16 µg/mL | > 16 µg/mL |  |  |  |  |  |  |  |  | 
5 | CC(=O)NC[C@H]1CN(c2ccc(N3CCN(c4nnc(Cl)c(C)c4C)CC3)c(F)c2)C(=O)O1 | 2 µg/mL (≈ 4.19 µM) | > 16 µg/mL | > 16 µg/mL | 4 µg/mL (≈ 8.39 µM) | > 16 µg/mL |  |  |  |  |  |  |  |  | 
6 | CC(=O)NC[C@H]1CN(c2ccc(N3CCN(c4cc(NC(C)=O)c(Cl)nn4)CC3)c(F)c2)C(=O)O1 | 4 µg/mL (≈ 7.91 µM) | > 16 µg/mL | > 16 µg/mL | 16 µg/mL (≈ 31.6 µM) | > 16 µg/mL |  |  |  |  |  |  |  |  | 
7 | CC(=O)NC[C@H]1CN(c2ccc(N3CCOCC3)c(F)c2)C(=O)O1 [LINEZOLID] |  |  |  | 1 µg/mL (≈ 2.96 µM) |  |  |  |  |  | 5.6 mg/kg |  |  |  | 3.9 mg/kg
8 | CC(=O)NC[C@H]1CN(c2ccc(N3CCN(C(=O)CO)CC3)c(F)c2)C(=O)O1 [EPEREZOLID] | 0.5 µg/mL (≈ 1.27 µM) | 1 µg/mL (≈ 2.54 µM) | 2 µg/mL (≈ 5.07 µM) | 0.5 µg/mL (≈ 1.27 µM) | 4 µg/mL (≈ 10.1 µM) |  |  |  |  | 1.9 mg/kg |  |  |  | 3.9 mg/kg
9 | CC(=O)NC[C@H]1CN(c2ccc(N3CCN(c4nccc(C(F)(F)F)n4)CC3)c(F)c2)C(=O)O1 | 2 µg/mL (≈ 4.15 µM) | > 16 µg/mL | > 16 µg/mL | 16 µg/mL (≈ 33.2 µM) | > 16 µg/mL |  |  |  |  |  |  |  |  | 
10 | CC(=O)NC[C@H]1CN(c2ccc(N3CCN(c4ccc(C)nn4)CC3)c(F)c2)C(=O)O1 | 0.5 µg/mL (≈ 1.17 µM) | 2 µg/mL (≈ 4.67 µM) | 2 µg/mL (≈ 4.67 µM) | 1 µg/mL (≈ 2.33 µM) | 4 µg/mL (≈ 9.34 µM) |  |  |  | 8.7 mg/kg | 6.3 mg/kg |  |  |  | 

Further lines, with some results ahead:

Row | MIC [1] | MIC [2] | MIC [3] | MIC [4] | MIC [5] | MIC [12] | SMILES | ED50 [6] | ED50 [7] | ED50 [8] | ED50 [9] | [A] [10] | [A] [11] | [EA] [13] | ED50 [14]
11 | 0.5 µg/mL (≈ 1.11 µM) | 1 µg/mL (≈ 2.23 µM) | 1 µg/mL (≈ 2.23 µM) | 0.5 µg/mL (≈ 1.11 µM) | 2 µg/mL (≈ 4.46 µM) |  | CC(=O)NC[C@H]1CN(c2ccc(N3CCN(c4cncc(Cl)n4)CC3)c(F)c2)C(=O)O1 | 3.2 mg/kg | > 20 mg/kg |  |  |  |  |  | 
12 | 0.5 µg/mL (≈ 1.21 µM) | 1 µg/mL (≈ 2.41 µM) | 2 µg/mL (≈ 4.83 µM) | 0.5 µg/mL (≈ 1.21 µM) | 2 µg/mL (≈ 4.83 µM) |  | CC(=O)NC[C@H]1CN(c2ccc(N3CCN(c4cnccn4)CC3)c(F)c2)C(=O)O1 |  |  | 3.2 mg/kg | 12.5 mg/kg |  |  |  | 
13 | < 0.125 µg/mL | 2 µg/mL (≈ 4.84 µM) | 2 µg/mL (≈ 4.84 µM) | 0.5 µg/mL (≈ 1.21 µM) | 4 µg/mL (≈ 9.67 µM) |  | CC(=O)NC[C@H]1CN(c2ccc(N3CCN(c4ccncc4)CC3)c(F)c2)C(=O)O1 |  |  |  |  |  |  |  | 
14 | 0.5 µg/mL (≈ 1.14 µM) | 1 µg/mL (≈ 2.28 µM) | 1 µg/mL (≈ 2.28 µM) | 1 µg/mL (≈ 2.28 µM) | 1 µg/mL (≈ 2.28 µM) |  | CC(=O)NC[C@H]1CN(c2ccc(N3CCN(c4cc(C#N)ccn4)CC3)c(F)c2)C(=O)O1 |  |  |  |  |  |  |  | 
15 |  | 1 µg/mL (≈ 2.23 µM) | 1 µg/mL (≈ 2.23 µM) | 0.5 µg/mL (≈ 1.11 µM) | 2 µg/mL (≈ 4.46 µM) | 0.5 µg/mL (≈ 1.11 µM) | CC(=O)NC[C@H]1CN(c2ccc(N3CCN(c4ccnc(Cl)n4)CC3)c(F)c2)C(=O)O1 | 1.8 mg/kg | 14.6 mg/kg |  |  | 17 µM | 17 µM | 50 µM | 
16 | 0.5 µg/mL (≈ 1.21 µM) | 2 µg/mL (≈ 4.84 µM) | 2 µg/mL (≈ 4.84 µM) | 1 µg/mL (≈ 2.42 µM) | 4 µg/mL (≈ 9.67 µM) |  | CC(=O)NC[C@H]1CN(c2ccc(N3CCN(c4ccccn4)CC3)c(F)c2)C(=O)O1 |  |  | 6 mg/kg | 11.2 mg/kg | 37 µM | 37 µM |  | 
17 | 0.5 µg/mL (≈ 1.21 µM) | 2 µg/mL (≈ 4.83 µM) | 2 µg/mL (≈ 4.83 µM) | 0.5 µg/mL (≈ 1.21 µM) | 2 µg/mL (≈ 4.83 µM) |  | CC(=O)NC[C@H]1CN(c2ccc(N3CCN(c4ncccn4)CC3)c(F)c2)C(=O)O1 |  |  | 6.2 mg/kg | 6 mg/kg |  |  |  | 
